Results taken from ChEMBL document CHEMBL1123293, “Potent vasopressin antagonists lacking the proline residue at position 7” (J Med Chem, 1986).

Experiments:
Rattus norvegicus = assay: Dose required to decrease urine osmolality in rats from the hydropenic levels (~1500 mOsm/kg of H20) 300 mOsm/kg H20; type: functional
Outline: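 Male rats were deprived of food and water overnight to give a stable hydropenic state (urine osmolality ~1500 mOsm/kg H₂O). Rats were kept in metabolism cages, four per cage, and given vehicle or one of four doses. Urine volume and osmolality were measured. ED (µg/kg) to lower Uosm to 300 mOsm/kg H₂O was averaged from one to three dose-response curves per peptide.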

Vasopressin V2 receptor = Vasopressin V2 receptor (Sus scrofa, UniProt P32307); assay: Inhibition of LVP stimulated adenylate cyclase activity in pig kidney medullary membrane; type: functional, cell membranes
Outline: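 LVP-stimulated adenylate cyclase in pig kidney medullary membranes. The inhibition constant K_i was derived from the competitive-inhibition equation. Values are the mean of triplicate determinations.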

[1] = biological target: Vasopressin V2 receptor (Sus scrofa) (UniProt P32307); assay: Affinity for vasopressin V2-receptor of porcine renal medullary membrane; type: tissue-based; conditions: Renal medulla
Outline: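 Porcine renal medullary membrane preparation; displacement of [³H]LVP binding. K_bind calculated from the IC50 by the competitive-inhibition relation Kb = IC50/(1 + L/K_D), with K_D taken as the dissociation constant of [³H]LVP.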

Sequence of Vasopressin V2 receptor (Sus scrofa) (P32307 whole entry): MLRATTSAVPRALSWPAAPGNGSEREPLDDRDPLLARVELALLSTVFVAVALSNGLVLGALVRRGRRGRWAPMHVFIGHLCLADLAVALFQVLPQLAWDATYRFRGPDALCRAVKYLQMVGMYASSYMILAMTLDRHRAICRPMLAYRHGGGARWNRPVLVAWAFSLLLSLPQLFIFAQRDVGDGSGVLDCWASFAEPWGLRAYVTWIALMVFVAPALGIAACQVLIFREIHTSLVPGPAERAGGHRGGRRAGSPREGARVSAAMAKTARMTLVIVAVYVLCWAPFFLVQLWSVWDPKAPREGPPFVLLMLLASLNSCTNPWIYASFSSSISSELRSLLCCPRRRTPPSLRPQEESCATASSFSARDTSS
Sequence of Vasopressin V2 receptor (P32307 whole entry): as above

Row | Compound | K bind [1] | further results
1 | CCOc1ccc(C[C@H]2NC(=O)CC3(CCCCC3)SSC[C@@H](C(=O)N3CCC[C@H]3C(=O)N[C@@H](CCCN=C(N)N)C(N)=O)NC(=O)[C@H](CC(N)=O)NC(=O)[C@H](C(C)C)NC(=O)[C@H](Cc3ccccc3)NC2=O)cc1 | – | ED300 (Rattus norvegicus): 9 µg/kg
2 | CCOc1ccc(C[C@H]2NC(=O)CC3(CCCCC3)SSC[C@@H](C(=O)N[C@@H](CCCNC(=N)N)C(N)=O)NC(=O)[C@H](CCN)NC(=O)[C@H](C(C)C)NC(=O)[C@H](Cc3ccccc3)NC2=O)cc1 | – | Ki (Vasopressin V2 receptor): 2.5 nM
3 | CCOc1ccc(C[C@@H]2NC(=O)CC3(CCCCC3)SSC[C@H](C(=O)N[C@@H](CCCCN)C(N)=O)NC(=O)[C@@H](CCN)NC(=O)[C@H](C(C)C)NC(=O)[C@@H](Cc3ccccc3)NC2=O)cc1 | 26 nM | –
4 | CCOc1ccc(C[C@H]2NC(=O)CC3(CCCCC3)SSC[C@@H](C(=O)N3CCC[C@H]3C(=O)N[C@@H](CCCN=C(N)N)C(=O)NCC(N)=O)NC(=O)[C@H](CC(N)=O)NC(=O)[C@H](C(C)C)NC(=O)[C@H](Cc3ccccc3)NC2=O)cc1 | – | ED300 (Rattus norvegicus): 11 µg/kg
5 | CCOc1ccc(C[C@@H]2NC(=O)CC3(CCCCC3)SSC[C@H](C(=O)N3CCC[C@H]3C(=O)N[C@@H](CCCN=C(N)N)C(N)=O)NC(=O)[C@@H](CC(N)=O)NC(=O)[C@H](C(C)C)NC(=O)[C@@H](Cc3ccccc3)NC2=O)cc1 | 12 nM | –
6 | CCOc1ccc(C[C@@H]2NC(=O)CC3(CCCCC3)SSC[C@H](C(=O)N[C@H](CCCN=C(N)N)C(N)=O)NC(=O)[C@@H](CCN)NC(=O)[C@H](C(C)C)NC(=O)[C@@H](Cc3ccccc3)NC2=O)cc1 | 4.4 nM | –
7 | CCOc1ccc(C[C@@H]2NC(=O)CC3(CCCCC3)SSC[C@H](C(=O)N3CCC[C@H]3C(=O)N[C@@H](CCCN=C(N)N)C(=O)NCC(N)=O)NC(=O)[C@@H](CC(N)=O)NC(=O)[C@H](C(C)C)NC(=O)[C@@H](Cc3ccccc3)NC2=O)cc1 | 12 nM | –
